Experimental data taken from ChEMBL document CHEMBL1154667, “Synthesis of 3beta, 7alpha, 11alpha-trihydroxy-pregn-21-benzylidene-5-en-20-one derivatives and their cytotoxic activities” (2009).

Assay: Cytotoxicity against human EC109 cells at 50 ug/ml after 48 hrs by MTT assay
Assay type: functional
Conditions: ECa-109, 48 h
Summary of the method: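 EC109 cells grown in RPMI-1640 with 10% fetal calf serum, penicillin and streptomycin at 37 °C in 5% CO2. Seeded at 7000 cells/well; compound diluted in medium added next day for 48 h. MTT (0.5 mg/mL in PBS) then added for a further 4 h, formazan dissolved in DMSO, absorbance read at 570 nm.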

In order of rising inhibition at 50 µg/mL:
1. CC(=O)[C@H]1CC[C@H]2[C@@H]3CC=C4C[C@@H](O)CC[C@]4(C)[C@H]3CC[C@]12C [PREGNENOLONE]  13.6%
2. CC(=O)[C@H]1CC[C@H]2[C@H]3[C@H]([C@H](O)C[C@]12C)[C@@]1(C)CC[C@H](O)CC1=C[C@H]3O  21.7%
3. COc1cc(OC)c(/C=C/C(=O)[C@H]2CC[C@H]3[C@H]4[C@H]([C@H](O)C[C@]23C)[C@@]2(C)CC[C@H](O)CC2=C[C@H]4O)c(OC)c1  35.3%
4. CN(C)c1ccc(/C=C/C(=O)[C@H]2CC[C@H]3[C@H]4[C@H]([C@H](O)C[C@]23C)[C@@]2(C)CC[C@H](O)CC2=C[C@H]4O)cc1  39%
5. C[C@]12C[C@@H](O)[C@H]3[C@@H]([C@H](O)C=C4C[C@@H](O)CC[C@@]43C)[C@@H]1CC[C@@H]2C(=O)/C=C/c1ccc(O)cc1  45.7%
6. COc1ccccc1/C=C/C(=O)[C@H]1CC[C@H]2[C@H]3[C@H]([C@H](O)C[C@]12C)[C@@]1(C)CC[C@H](O)CC1=C[C@H]3O  47.4%
7. C[C@]12C[C@@H](O)[C@H]3[C@@H]([C@H](O)C=C4C[C@@H](O)CC[C@@]43C)[C@@H]1CC[C@@H]2C(=O)/C=C/c1ccc(N)cc1  50.2%
8. COc1ccc(/C=C/C(=O)[C@H]2CC[C@H]3[C@H]4[C@H]([C@H](O)C[C@]23C)[C@@]2(C)CC[C@H](O)CC2=C[C@H]4O)cc1  55.3%
9. C[C@]12C[C@@H](O)[C@H]3[C@@H]([C@H](O)C=C4C[C@@H](O)CC[C@@]43C)[C@@H]1CC[C@@H]2C(=O)/C=C/c1ccccc1  59.8%
10. C[C@]12C[C@@H](O)[C@H]3[C@@H]([C@H](O)C=C4C[C@@H](O)CC[C@@]43C)[C@@H]1CC[C@@H]2C(=O)/C=C/c1cccc([N+](=O)[O-])c1  72.4%
11. C[C@]12C[C@@H](O)[C@H]3[C@@H]([C@H](O)C=C4C[C@@H](O)CC[C@@]43C)[C@@H]1CC[C@@H]2C(=O)/C=C/c1cccc(Cl)c1  76.4%
12. C[C@]12C[C@@H](O)[C@H]3[C@@H]([C@H](O)C=C4C[C@@H](O)CC[C@@]43C)[C@@H]1CC[C@@H]2C(=O)/C=C/c1ccc(F)cc1  76.8%
13. C[C@]12C[C@@H](O)[C@H]3[C@@H]([C@H](O)C=C4C[C@@H](O)CC[C@@]43C)[C@@H]1CC[C@@H]2C(=O)/C=C/c1ccc(Cl)cc1  80.2%
14. C=C1C(=O)[C@]23[C@H](O)[C@H]1CC[C@H]2[C@@]12CO[C@]3(O)[C@@H](O)[C@@H]1C(C)(C)CC[C@@H]2O [ORIDONIN]  94.7%
